Measurements reported in PMC3417325 (FEBS letters, 2010).
Ends that are not written are not given here.

Tests used:
[1] = system: S. aureus; conditions: cited from earlier work
[2] = SPR, HNP1 peptides on soluble Lipid II immobilized on the chip surface; assay type: binding; conditions: peptide at 0.1, 1 or 10 µM, supplemental Figure 1
How it was run: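 The ligand was short-chain, water-soluble farnesyl (three-isoprene) Lipid II, made with M. flavus vesicles, C18 HPLC-purified and confirmed by mass spectrometry. Signals were corrected by subtracting a control flow-cell.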

[3] = ANTS/DPX leakage assay from LUVs
How it was run: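 LUVs (250 nm, 600 µM final lipid) were loaded with 12.5 mM ANTS and 45 mM DPX by freeze-thaw and 0.4-µm extrusion, then gel-filtered. Buffer was high-salt (5 mM HEPES, 100 mM NaCl, pH 7.4) or low-salt (10 mM NaCl). Twofold defensin dilutions were added, with a water blank and 0.25% Triton X-100 for 100%. Ex 353/Em 515 nm; % leakage = (Ft−F0)/(F100−F0)×100.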

[4] = system: Staphylococcus aureus ATCC 29213; assay type: cell-based; conditions: peptide 256 and 128 µg/ml, 15 min exposure, growth monitored 12 h

HNP4: fourth α-defensin discovered in neutrophils (VCSCRLVFCRRTELRVGNCLIGGVSFTYCCTRV; disulfide (positions not given here); ends not checked; UniProt P12838 64-96, looked up)
Activity against Gram-positive bacteria / bactericidal activity [1]: ineffective against Gram-positive bacteria

Human Neutrophil Peptide 1 [HNP1]
Binding of peptide to immobilized soluble Lipid II [2]: bound Lipid II dose-dependently | Leakage from LUVs with increasing content of POPG ([3]; POPC:POPG = 1:0, 3:2, 2:3, 0:1, HNP1 0.19 to 100 µg/ml, 1 h, triplicate): increasingly pronounced | Membrane activity (leakage from POPG LUVs) ([3]; POPG LUVs, panel of six α-defensins, high and low salt, over 24 h (Figure 1)): reduced | Bacterial growth after exposure to HNP1 [4]: bacterial growth did not measurably recover | Activity against Gram-positive bacteria / bactericidal activity [1]: potently bactericidal

B1: HD-5: human α-defensin stored in granules of Paneth cells (peptide, UniProt Q01523 20-94, looked up)
Defensin alpha 5: ESLQERADEATTQKQSGEDNQDLAISFAGNGLSALRTSGSQARATCYCRTGRCATRESLSGVCEISGRLYRLCCR
modifications: Defensin-5
Activity against Gram-positive bacteria / bactericidal activity [1]: potently bactericidal
